In ChEMBL document CHEMBL2169854, “New insight into the central benzodiazepine receptor-ligand interactions: design, synthesis, biological evaluation, and molecular modeling of 3-substituted 6-phenyl-4H-imidazo[1,5-a][1,4]benzodiazepines and related compounds” (J Med Chem, 2011):

Legend:
[1] = target: T1, GABA-A receptor; alpha-5/beta-3/gamma-2 (Homo sapiens, UniProt P18507+P28472+P31644); test: Displacement of [3H]flumazenil from human recombinant GABA-A alpha5beta3gamma2L receptor in HEK293 cells; format: cell-based
T1 sequence (P18507 whole entry): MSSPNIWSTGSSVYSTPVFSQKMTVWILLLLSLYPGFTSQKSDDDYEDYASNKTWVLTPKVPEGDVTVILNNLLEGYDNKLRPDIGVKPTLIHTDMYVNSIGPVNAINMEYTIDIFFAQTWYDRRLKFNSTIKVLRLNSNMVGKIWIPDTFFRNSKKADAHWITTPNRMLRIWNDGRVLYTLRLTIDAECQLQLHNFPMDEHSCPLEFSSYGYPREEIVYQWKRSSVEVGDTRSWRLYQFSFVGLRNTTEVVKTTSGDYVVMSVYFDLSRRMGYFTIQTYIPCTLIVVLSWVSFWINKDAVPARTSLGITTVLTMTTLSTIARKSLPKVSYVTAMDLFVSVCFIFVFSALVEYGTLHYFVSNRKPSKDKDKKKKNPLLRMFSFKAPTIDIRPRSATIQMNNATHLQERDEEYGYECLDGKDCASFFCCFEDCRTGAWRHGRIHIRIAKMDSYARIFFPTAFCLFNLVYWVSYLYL
T1 sequence (P28472 whole entry): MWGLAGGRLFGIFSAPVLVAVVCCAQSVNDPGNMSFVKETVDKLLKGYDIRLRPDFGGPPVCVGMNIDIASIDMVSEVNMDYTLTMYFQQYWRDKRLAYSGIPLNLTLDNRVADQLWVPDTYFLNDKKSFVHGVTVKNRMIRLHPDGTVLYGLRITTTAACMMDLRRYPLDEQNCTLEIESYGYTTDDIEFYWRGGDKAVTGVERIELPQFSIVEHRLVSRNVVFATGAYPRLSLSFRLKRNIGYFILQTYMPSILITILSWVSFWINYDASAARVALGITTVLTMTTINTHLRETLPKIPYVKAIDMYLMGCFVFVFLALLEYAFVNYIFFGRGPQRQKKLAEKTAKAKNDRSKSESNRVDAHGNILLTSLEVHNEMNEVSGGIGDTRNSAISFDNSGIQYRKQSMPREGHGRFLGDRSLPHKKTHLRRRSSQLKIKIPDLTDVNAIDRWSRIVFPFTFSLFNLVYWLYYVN
T1 sequence (P31644 whole entry): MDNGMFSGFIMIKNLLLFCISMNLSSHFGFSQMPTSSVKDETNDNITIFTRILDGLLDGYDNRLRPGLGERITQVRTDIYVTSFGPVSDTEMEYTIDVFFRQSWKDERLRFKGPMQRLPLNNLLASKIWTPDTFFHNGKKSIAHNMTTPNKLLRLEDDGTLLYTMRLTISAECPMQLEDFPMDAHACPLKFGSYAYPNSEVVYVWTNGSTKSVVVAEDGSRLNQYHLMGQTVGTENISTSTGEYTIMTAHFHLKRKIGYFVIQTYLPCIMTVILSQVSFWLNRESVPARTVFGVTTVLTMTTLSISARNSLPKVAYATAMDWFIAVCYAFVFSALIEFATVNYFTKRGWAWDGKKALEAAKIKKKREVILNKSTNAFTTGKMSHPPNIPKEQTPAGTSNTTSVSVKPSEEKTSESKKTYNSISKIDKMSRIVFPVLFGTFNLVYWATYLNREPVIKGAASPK
Method in brief: (§1)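 Membranes came from stably transfected HEK293 lines expressing α2β2γ2 or α5β3γ2, grown in MEM/EBSS with 10% FCS at 37 C, and were resuspended in 10 mM potassium phosphate pH 7.4 with 100 mM KCl. […] At least six concentrations were tested, DMSO ≤1%. Ki was obtained by Cheng–Prusoff from n = 3 experiments run in triplicate.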

[2] = Displacement of [3H]flumazenil from central benzodiazepine receptor in human cortical membrane after 90 mins by beta liquid scintillation counting; format: cell membranes
[3] = target: T2, GABA A receptor alpha-1/beta-1/gamma-2 (Homo sapiens) (UniProt P14867+P18507+P18505); test: (§2) Modulation of human recombinant GABA-A alpha1beta1gamma2L receptor expressed in Xenopus laevis oocytes assessed as effect on GABA-induced chloride current at 10 uM incubated 60 seconds before addition of GABA measured after 30 seconds at holding potential -70 mV by two-microelectrode voltage clamp technique relative to control; format: cell-based; settings: Oocyte
[4] = target: T2, GABA A receptor alpha-1/beta-1/gamma-2 (Homo sapiens); test: as §2, with “1” for “10”; format: cell-based; settings: Oocyte
Oocyte = test: as §2, with “alpha5beta2gamma2L” for “alpha1beta1gamma2L”, “1” for “10”; format: cell-based
[5] = target: T3, GABA A receptor alpha-2/beta-2/gamma-2 (Homo sapiens, UniProt P18507+P47869+P47870); test: Displacement of [3H]flumazenil from human recombinant GABA-A alpha2beta2gamma2L receptor expressed in HEK293 cells; format: cell-based; method in brief: as §1
T3 sequence (P47870 whole entry): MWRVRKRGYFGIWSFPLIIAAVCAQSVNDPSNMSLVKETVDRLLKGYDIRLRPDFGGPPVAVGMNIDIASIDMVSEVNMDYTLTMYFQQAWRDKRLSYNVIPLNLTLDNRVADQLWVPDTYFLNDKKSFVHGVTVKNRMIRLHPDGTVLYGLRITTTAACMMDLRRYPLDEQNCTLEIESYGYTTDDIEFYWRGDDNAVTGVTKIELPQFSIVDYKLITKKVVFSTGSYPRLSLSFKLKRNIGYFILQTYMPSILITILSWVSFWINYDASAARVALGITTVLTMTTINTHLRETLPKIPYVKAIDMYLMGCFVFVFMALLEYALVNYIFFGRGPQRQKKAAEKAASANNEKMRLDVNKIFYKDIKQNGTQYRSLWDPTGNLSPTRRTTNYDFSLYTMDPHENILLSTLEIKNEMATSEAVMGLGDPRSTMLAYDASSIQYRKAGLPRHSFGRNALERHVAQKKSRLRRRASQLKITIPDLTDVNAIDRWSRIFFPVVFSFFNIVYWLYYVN
T3 sequence (P18507 whole entry): T1 sequence (P18507 whole entry)
T3 sequence (P47869 whole entry): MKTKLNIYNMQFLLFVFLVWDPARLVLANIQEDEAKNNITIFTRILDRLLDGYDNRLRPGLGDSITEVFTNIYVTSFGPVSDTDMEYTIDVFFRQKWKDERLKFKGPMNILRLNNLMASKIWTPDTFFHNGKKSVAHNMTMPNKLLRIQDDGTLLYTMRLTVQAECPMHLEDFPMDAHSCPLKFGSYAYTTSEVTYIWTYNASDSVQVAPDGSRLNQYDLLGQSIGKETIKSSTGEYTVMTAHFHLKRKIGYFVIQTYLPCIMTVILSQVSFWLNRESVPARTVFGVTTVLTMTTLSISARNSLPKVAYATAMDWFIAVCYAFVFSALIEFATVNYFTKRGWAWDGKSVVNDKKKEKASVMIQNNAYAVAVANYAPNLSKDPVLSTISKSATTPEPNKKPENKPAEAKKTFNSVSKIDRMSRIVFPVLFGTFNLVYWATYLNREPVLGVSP

[6] = Displacement of [3H]flumazenil from central benzodiazepine receptor in bovine cortical membrane after 90 mins by beta liquid scintillation counting; format: cell membranes, Bos taurus
Method in brief: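 At least six concentrations spanning 3 log units were tested in 2% DMSO. Ki was obtained by Cheng–Prusoff (Kd 0.85 nM bovine, 0.91 nM human), mean of three determinations.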

For `CCOC(=O)c1ncn2c1CN=C(c1ccc(C)cc1)c1ccccc1-2`, the Ki [1] was 908 nM, the Ki [2] was 18.5 nM and the Activity [3] was 8.3%. It also gave an Activity [4] of 0%, an Activity (Oocyte) of -4% and a Ki [5] of 105 nM. The Ki [6] was 11.4 nM.

Compound `CCOC(=O)c1ncn2c1CN=C(c1ccc(F)cc1)c1cc(F)ccc1-2` has a Ki [1] of 772 nM, a Ki [2] of 22.3 nM and an Activity [3] of 6.5%. For the same compound, the Activity [4] was -7.5%, the Activity (Oocyte) was -1% and the Ki [5] was 60 nM. It also gave a Ki [6] of 10.9 nM.
